From ChEMBL document CHEMBL2380219, “Physalin A induces apoptotic cell death and protective autophagy in HT1080 human fibrosarcoma cells” (J Nat Prod, 2013)
pIC50: −log10 of the molar value. Activity calls are given as the source filed them. No cut-off for these calls is given here.

Legend:
HT-1080 [1] = assay: Induction of apoptosis in human HT1080 cells assessed as increase in apoptotic ratio at 10 uM pretreated with rapamycin for 1 hr prior to compound addition measured after 24 hrs by propidium iodide staining-based FACS flow cytometric analysis; format: functional, cell-based
HT-1080 [2] = assay: Induction of apoptosis in human HT1080 cells assessed as increase in PARP cleavage at 10 uM pretreated with rapamycin for 1 hr prior to compound addition measured after 24 hrs by Western blotting analysis; format: functional, cell-based
Summary of the method: (§1)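 HT1080 cells pretreated 1 h with 1 mM 3MA or 1 nM rapamycin, then co-incubated with 10 μM for 24 h. Adherent and floating cells lysed in Hepes pH 7.4/Triton buffer. 12% SDS-PAGE, nitrocellulose, antibodies against Fas, FADD, caspase-8, caspase-3, PARP and ICAD, ECL detection. Densities normalized to β-actin; n = 3.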

HT-1080 [3] = assay: Induction of apoptosis in human HT1080 cells assessed as increase in procaspase-8 cleavage at 10 uM pretreated with rapamycin for 1 hr prior to compound addition measured after 24 hrs by Western blotting analysis; format: functional, cell-based; summary of the method: as §1
HT-1080 [4] = assay: Induction of apoptosis in human HT1080 cells assessed as upregulation of FADD protein expression at 10 uM pretreated with 3MA for 1 hr prior to compound addition measured after 24 hrs by Western blotting analysis; format: functional, cell-based; summary of the method: as §1
HT-1080 [5] = assay: Induction of apoptosis in human HT1080 cells assessed as upregulation of FADD protein expression at 10 uM pretreated with rapamycin for 1 hr prior to compound addition measured after 24 hrs by Western blotting analysis; format: functional, cell-based; summary of the method: as §1
A375-S2 = assay: Cytotoxicity against human A375-S2 cells assessed as growth inhibition after 24 hrs by MTT assay; format: functional, cell-based
Summary of the method: (§2)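 Seeded 0.8 × 10^4 cells/well, cultured 24 h, then exposed to 0, 10, 20, 40 or 80 μM for 24 h (DMSO <0.05%) in RPMI 1640 or MEM with 10% FBS. Adherent lines rinsed with PBS, given MTT 2 h at 37 °C. Suspension lines (U937, HL60) given MTT 2 h, then centrifuged. Formazan dissolved in DMSO, A492 read. Inhibition % = (control − sample)/(control − blank) × 100.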

HT-1080 [6] = assay: Induction of autophagy in human HT1080 cells assessed as increase in autophagy ratio at 10 uM pretreated with rapamycin for 1 hr prior to compound addition measured after 24 hrs by MDC staining-based FACS flow cytometric analysis; format: functional, cell-based
Summary of the method: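 HT1080 cells seeded at 3 × 10^5 per flask and grown 24 h. Pretreated 1 h with 1 mM 3MA or 1 nM rapamycin, then 10 μM for 24 h. Collected cells stained with 0.05 mM MDC at 37 °C for 1 h. MDC-positive ratio measured by flow cytometry, n = 3, mean ± SD.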

HeLa = assay: Cytotoxicity against human HeLa cells assessed as growth inhibition after 24 hrs by MTT assay; format: functional, cell-based; summary of the method: as §2
HT-1080 [7] = assay: Induction of apoptosis in human HT1080 cells assessed as accumulation in subG1 phase at 10 uM after 24 hrs by propidium iodide staining-based FACS flow cytometric analysis (reference value: 0.32%); format: functional
HT-1080 [8] = assay: Induction of autophagy in human HT1080 cells assessed as upregulation of beclin 1 at 10 uM pretreated with 3MA for 1 hr prior to compound addition measured after 24 hrs by Western blotting analysis; format: functional, cell-based
Summary of the method: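 HT1080 cells pretreated 1 h with 1 mM 3MA or 1 nM rapamycin, then 10 μM added for 24 h. Adherent and floating cells lysed in Hepes pH 7.4/Triton buffer. Equal protein on 12% SDS-PAGE and nitrocellulose, probed for beclin 1 and LC3, ECL detection. Normalized to β-actin, n = 3.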

HL-60 = assay: Cytotoxicity against human HL60 cells assessed as growth inhibition after 24 hrs by MTT assay; format: functional, cell-based; summary of the method: as §2
HT-1080 [9] = assay: Induction of apoptosis in human HT1080 cells assessed as increase in apoptotic ratio at 10 uM pretreated with 3MA for 1 hr prior to compound addition measured after 24 hrs by propidium iodide staining-based FACS flow cytometric analysis; format: functional, cell-based
HT-1080 [10] = assay: Induction of apoptosis in human HT1080 cells expressing beclin 1 siRNA assessed as ICAD downregulation at 10 uM after 24 hrs by Western blotting relative to control; format: functional, cell-based
Summary of the method: (§3)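 5 × 10^5 HT1080 cells transfected with beclin 1 or nonspecific siRNA using TranSmarter for 7 h at 37 °C, then kept 24 h in normal medium. Treated with 10 μM for 24 h and lysed. Proteins assessed by Western blot with β-actin normalization and compared with nonspecific-siRNA groups.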

HT-1080 [11] = assay: Induction of apoptosis in human HT1080 cells assessed as procaspase-8 cleavage at 10 uM by Western blotting analysis; format: functional, cell-based; conditions: TDE = time-dependent effect
HT-1080 [12] = assay: Induction of autophagy in human HT1080 cells assessed as upregulation of beclin 1 at 10 uM by Western blotting analysis; format: functional, cell-based; conditions: TDE = time-dependent effect
Summary of the method: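 HT1080 cells exposed to 10 μM for 6, 12, 18 and 24 h, then lysed in Hepes pH 7.4/Triton buffer at 4 °C for 60 min. Equal protein run on 12% SDS-PAGE, blotted to nitrocellulose, probed for beclin 1 and LC3, ECL detection. Densities taken relative to β-actin, n = 3.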

HT-1080 [13] = assay: Cytotoxicity against human HT1080 cells assessed as growth inhibition after 24 hrs by MTT assay; format: functional, cell-based; conditions: HT-1080, 24 h
HT-1080 [14] = assay: Induction of apoptosis in human HT1080 cells assessed as increase in procaspase-8 cleavage at 10 uM pretreated with 3MA for 1 hr prior to compound addition measured after 24 hrs by Western blotting analysis; format: functional, cell-based; summary of the method: as §1
HCT-116 = assay: Cytotoxicity against human HCT116 cells assessed as growth inhibition after 24 hrs by MTT assay; format: functional, cell-based; summary of the method: as §2
PBMC = assay: Cytotoxicity against human PBMC at 10 to 80 uM after 24 to 48 hrs by MTT assay; format: cell-based
Summary of the method: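 PBMC from fresh blood of three healthy male donors. Blood diluted 1:3 in PBS, layered on Ficoll-Hypaque (1.077 g/mL), spun 900g 30 min. Band washed 400g 10 min, cells resuspended in complete RPMI-1640 in 96-well plates. Treated with 0, 10, 20, 40 or 80 μM for 24 and 48 h, then MTT. Means ± SD of three independent experiments.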

HT-1080 [15] = assay: Induction of apoptosis in human HT1080 cells expressing beclin 1 siRNA assessed as increase in FADD protein expression at 10 uM after 24 hrs by Western blotting analysis relative to control; format: functional, cell-based; summary of the method: as §3
HT-1080 [16] = assay: Induction of apoptosis in human HT1080 cells expressing beclin 1 siRNA assessed as increase in procaspase-3 cleavage at 10 uM after 24 hrs by Western blotting analysis relative to control; format: functional, cell-based
Summary of the method: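 Beclin 1 or nonspecific siRNA transfected into HT1080 cells (5 × 10^5 seeded a day earlier; transfection mixture for 7 h at 37 °C, then normal medium, 24 h before harvest). Cells then got 10 μM for 24 h. Adherent plus floating cells lysed in Hepes pH 7.4/Triton buffer at 4 °C for 60 min. Equal protein on 12% SDS-PAGE, nitrocellulose, ECL. Bands normalized to β-actin, n = 3.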

C=C1C(=O)O[C@@H]2C[C@@]1(C)[C@@H]1C(=O)[C@]3(O)O[C@]14[C@@]2(C)OC(=O)[C@@]4(O)CC[C@H]1[C@H]3[C@H](O)C=C2CC=CC(=O)[C@@]21C [PHYSALIN A]
Activity (HT-1080 [1]): inactive | Activity (HT-1080 [2]): inactive | Activity (HT-1080 [3]): inactive | Activity (HT-1080 [4]): Active | Activity (HT-1080 [5]): inactive | growth inhibition (GI) (A375-S2): Dose-dependent effect | Activity (HT-1080 [6]): Active | growth inhibition (GI) (HeLa): Dose-dependent effect | Activity (HT-1080 [7]): 27.79% | Activity (HT-1080 [8]): inactive | growth inhibition (GI) (HL-60): Dose-dependent effect | Activity (HT-1080 [9]): Active | Activity (HT-1080 [10]): Active | Activity (HT-1080 [11]): tde | Activity (HT-1080 [12]): tde | pIC50 (HT-1080 [13]): 4.97 | Activity (HT-1080 [14]): Active | growth inhibition (GI) (HCT-116): Dose-dependent effect | Activity (PBMC): Non-toxic | Activity (HT-1080 [15]): Active | Activity (HT-1080 [16]): Active
